Laboratory results from ChEMBL document CHEMBL5058577, “EUbOPEN Chemogenomics Library 2 (Multiplex)” (2022).

Tested on: U2OS
Test: Multiplex assay against U2OS
Format: toxicity, cell-based
Details: human
In short: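 Per cents of healthy-nucleus cells form the tubulin, mitochondrial-mass and membrane-permeability phenotype values. Live cells were stained at seeding with Hoechst33342, BioTracker Green Microtubule Cytoskeleton Dye, MitoTracker Red and Annexin V Alexa Fluor 680. After compound addition they were imaged on a CQ1 microscope at 37°C and 5% CO2, and CellPathfinder machine-learning gating split them into Hoechst high-intensity objects or normal cells, normal cells into healthy, pyknosed or fragmented nuclei, and pyknosed cells into mitotic or apoptotic.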

[1] = 12 h, 1 µM, compound concentration 1 uM, replicate 1
[2] = 12 h, 1 µM, compound concentration 1 uM, replicate 2
[3] = 12 h, 10 µM, compound concentration 10 uM, replicate 1
[4] = 12 h, 10 µM, compound concentration 10 uM, replicate 2
[5] = 24 h, 1 µM, compound concentration 1 uM, replicate 1
[6] = 24 h, 1 µM, compound concentration 1 uM, replicate 2
[7] = 24 h, 10 µM, compound concentration 10 uM, replicate 1
[8] = 24 h, 10 µM, compound concentration 10 uM, replicate 2
[9] = 48 h, 1 µM, compound concentration 1 uM, replicate 1
[10] = 48 h, 1 µM, compound concentration 1 uM, replicate 2
[11] = 48 h, 10 µM, compound concentration 10 uM, replicate 1
[12] = 48 h, 10 µM, compound concentration 10 uM, replicate 2

Structure (SMILES): c1cc(OCCCN2CCCCC2)ccc1CN1CCCCC1 [JNJ-5207852]
- Population Apoptotic (%) [1]: 76%
- Population Fragmented Nuclei (%) [1]: 29%
- Population Healthy Nuclei (%) [1]: 65%
- Population Hoechst High Intensity Objects (%) [1]: 2%
- Population Membrane Permeable-Phenotype (%) [1]: 5%
- Population Mitochondria Different-Phenotype (%) [1]: 3%
- Population Mitotic Cells (%) [1]: 23%
- Population Normal (%) [1]: 97%
- Population Pyknosed Nuclei (%) [1]: 5%
- Population Tubulin-Different-Phenotype (%) [1]: 3%
- Total Cell Count [1]: 253
- Population Apoptotic (%) [2]: 58%
- Population Fragmented Nuclei (%) [2]: 25%
- Population Healthy Nuclei (%) [2]: 62%
- Population Hoechst High Intensity Objects (%) [2]: 0%
- Population Membrane Permeable-Phenotype (%) [2]: 7%
- Population Mitotic Cells (%) [2]: 41%
- Population Normal (%) [2]: 99%
- Population Pyknosed Nuclei (%) [2]: 11%
- Total Cell Count [2]: 106
- Population Apoptotic (%) [3]: 73%
- Population Fragmented Nuclei (%) [3]: 34%
- Population Healthy Nuclei (%) [3]: 57%
- Population Hoechst High Intensity Objects (%) [3]: 2%
- Population Membrane Permeable-Phenotype (%) [3]: 5%
- Population Mitochondria Different-Phenotype (%) [3]: 3%
- Population Mitotic Cells (%) [3]: 26%
- Population Normal (%) [3]: 97%
- Population Pyknosed Nuclei (%) [3]: 8%
- Population Tubulin-Different-Phenotype (%) [3]: 3%
- Total Cell Count [3]: 228
- Population Apoptotic (%) [4]: 85%
- Population Fragmented Nuclei (%) [4]: 13%
- Population Healthy Nuclei (%) [4]: 80%
- Population Hoechst High Intensity Objects (%) [4]: 4%
- Population Membrane Permeable-Phenotype (%) [4]: 7%
- Population Mitochondria Different-Phenotype (%) [4]: 9%
- Population Mitotic Cells (%) [4]: 14%
- Population Normal (%) [4]: 95%
- Population Pyknosed Nuclei (%) [4]: 6%
- Population Tubulin-Different-Phenotype (%) [4]: 6%
- Total Cell Count [4]: 120
- Population Apoptotic (%) [5]: 84%
- Population Fragmented Nuclei (%) [5]: 25%
- Population Healthy Nuclei (%) [5]: 65%
- Population Hoechst High Intensity Objects (%) [5]: 1%
- Population Membrane Permeable-Phenotype (%) [5]: 3%
- Population Mitochondria Different-Phenotype (%) [5]: 2%
- Population Mitotic Cells (%) [5]: 16%
- Population Normal (%) [5]: 98%
- Population Pyknosed Nuclei (%) [5]: 8%
- Population Tubulin-Different-Phenotype (%) [5]: 2%
- Total Cell Count [5]: 287
- Population Apoptotic (%) [6]: 66%
- Population Fragmented Nuclei (%) [6]: 21%
- Population Healthy Nuclei (%) [6]: 68%
- Population Hoechst High Intensity Objects (%) [6]: 0%
- Population Membrane Permeable-Phenotype (%) [6]: 4%
- Population Mitotic Cells (%) [6]: 33%
- Population Normal (%) [6]: 100%
- Population Pyknosed Nuclei (%) [6]: 10%
- Population Tubulin-Different-Phenotype (%) [6]: 4%
- Total Cell Count [6]: 119
- Population Apoptotic (%) [7]: 82%
- Population Fragmented Nuclei (%) [7]: 28%
- Population Healthy Nuclei (%) [7]: 62%
- Population Hoechst High Intensity Objects (%) [7]: 1%
- Population Membrane Permeable-Phenotype (%) [7]: 4%
- Population Mitochondria Different-Phenotype (%) [7]: 3%
- Population Mitotic Cells (%) [7]: 17%
- Population Normal (%) [7]: 98%
- Population Pyknosed Nuclei (%) [7]: 8%
- Population Tubulin-Different-Phenotype (%) [7]: 3%
- Total Cell Count [7]: 271
- Population Apoptotic (%) [8]: 84%
- Population Fragmented Nuclei (%) [8]: 10%
- Population Healthy Nuclei (%) [8]: 80%
- Population Membrane Permeable-Phenotype (%) [8]: 8%
- Population Mitochondria Different-Phenotype (%) [8]: 5%
- Population Mitotic Cells (%) [8]: 15%
- Population Tubulin-Different-Phenotype (%) [8]: 8%
- Total Cell Count [8]: 157
- Population Apoptotic (%) [9]: 82%
- Population Fragmented Nuclei (%) [9]: 21%
- Population Healthy Nuclei (%) [9]: 69%
- Population Hoechst High Intensity Objects (%) [9]: 2%
- Population Membrane Permeable-Phenotype (%) [9]: 4%
- Population Mitochondria Different-Phenotype (%) [9]: 2%
- Population Mitotic Cells (%) [9]: 17%
- Population Normal (%) [9]: 97%
- Population Pyknosed Nuclei (%) [9]: 8%
- Population Tubulin-Different-Phenotype (%) [9]: 4%
- Total Cell Count [9]: 400
- Population Apoptotic (%) [10]: 76%
- Population Fragmented Nuclei (%) [10]: 19%
- Population Healthy Nuclei (%) [10]: 71%
- Population Hoechst High Intensity Objects (%) [10]: 3%
- Population Membrane Permeable-Phenotype (%) [10]: 9%
- Population Mitochondria Different-Phenotype (%) [10]: 4%
- Population Mitotic Cells (%) [10]: 23%
- Population Normal (%) [10]: 96%
- Population Tubulin-Different-Phenotype (%) [10]: 3%
- Total Cell Count [10]: 152
- Population Apoptotic (%) [11]: 86%
- Population Fragmented Nuclei (%) [11]: 22%
- Population Healthy Nuclei (%) [11]: 70%
- Population Hoechst High Intensity Objects (%) [11]: 2%
- Population Membrane Permeable-Phenotype (%) [11]: 7%
- Population Mitochondria Different-Phenotype (%) [11]: 3%
- Population Mitotic Cells (%) [11]: 13%
- Population Normal (%) [11]: 97%
- Population Pyknosed Nuclei (%) [11]: 6%
- Population Tubulin-Different-Phenotype (%) [11]: 5%
- Total Cell Count [11]: 345
- Population Apoptotic (%) [12]: 93%
- Population Fragmented Nuclei (%) [12]: 14%
- Population Healthy Nuclei (%) [12]: 78%
- Population Hoechst High Intensity Objects (%) [12]: 1%
- Population Membrane Permeable-Phenotype (%) [12]: 6%
- Population Mitochondria Different-Phenotype (%) [12]: 2%
- Population Mitotic Cells (%) [12]: 6%
- Population Normal (%) [12]: 98%
- Population Tubulin-Different-Phenotype (%) [12]: 4%
- Total Cell Count [12]: 245

Structure (SMILES): Cc1ccc(F)cc1C(=O)Nc1ccc(C(=O)N2Cc3cccn3Cc3ccccc32)c(Cl)c1 [LIXIVAPTAN]
- Population Apoptotic (%) [1]: 69%
- Population Fragmented Nuclei (%) [1]: 32%
- Population Healthy Nuclei (%) [1]: 55%
- Population Hoechst High Intensity Objects (%) [1]: 3%
- Population Membrane Permeable-Phenotype (%) [1]: 9%
- Population Mitochondria Different-Phenotype (%) [1]: 9%
- Population Mitotic Cells (%) [1]: 30%
- Population Normal (%) [1]: 96%
- Population Pyknosed Nuclei (%) [1]: 11%
- Population Tubulin-Different-Phenotype (%) [1]: 7%
- Total Cell Count [1]: 230
- Population Apoptotic (%) [2]: 84%
- Population Fragmented Nuclei (%) [2]: 8%
- Population Healthy Nuclei (%) [2]: 82%
- Population Membrane Permeable-Phenotype (%) [2]: 14%
- Population Mitochondria Different-Phenotype (%) [2]: 10%
- Population Mitotic Cells (%) [2]: 15%
- Population Pyknosed Nuclei (%) [2]: 8%
- Population Tubulin-Different-Phenotype (%) [2]: 11%
- Total Cell Count [2]: 150
- Population Apoptotic (%) [3]: 59%
- Population Fragmented Nuclei (%) [3]: 34%
- Population Healthy Nuclei (%) [3]: 49%
- Population Hoechst High Intensity Objects (%) [3]: 5%
- Population Membrane Permeable-Phenotype (%) [3]: 79%
- Population Mitochondria Different-Phenotype (%) [3]: 42%
- Population Mitotic Cells (%) [3]: 40%
- Population Normal (%) [3]: 94%
- Population Pyknosed Nuclei (%) [3]: 16%
- Population Tubulin-Different-Phenotype (%) [3]: 85%
- Total Cell Count [3]: 203
- Population Apoptotic (%) [4]: 47%
- Population Fragmented Nuclei (%) [4]: 13%
- Population Healthy Nuclei (%) [4]: 69%
- Population Membrane Permeable-Phenotype (%) [4]: 63%
- Population Mitochondria Different-Phenotype (%) [4]: 55%
- Population Mitotic Cells (%) [4]: 52%
- Population Tubulin-Different-Phenotype (%) [4]: 77%
- Total Cell Count [4]: 119
- Population Apoptotic (%) [5]: 86%
- Population Fragmented Nuclei (%) [5]: 26%
- Population Healthy Nuclei (%) [5]: 64%
- Population Hoechst High Intensity Objects (%) [5]: 1%
- Population Membrane Permeable-Phenotype (%) [5]: 9%
- Population Mitochondria Different-Phenotype (%) [5]: 9%
- Population Mitotic Cells (%) [5]: 13%
- Population Normal (%) [5]: 98%
- Population Pyknosed Nuclei (%) [5]: 8%
- Population Tubulin-Different-Phenotype (%) [5]: 4%
- Total Cell Count [5]: 257
- Population Apoptotic (%) [6]: 57%
- Population Fragmented Nuclei (%) [6]: 14%
- Population Healthy Nuclei (%) [6]: 81%
- Population Hoechst High Intensity Objects (%) [6]: 4%
- Population Membrane Permeable-Phenotype (%) [6]: 11%
- Population Mitochondria Different-Phenotype (%) [6]: 13%
- Population Mitotic Cells (%) [6]: 42%
- Population Normal (%) [6]: 95%
- Population Pyknosed Nuclei (%) [6]: 4%
- Population Tubulin-Different-Phenotype (%) [6]: 7%
- Total Cell Count [6]: 171
- Population Apoptotic (%) [7]: 59%
- Population Fragmented Nuclei (%) [7]: 30%
- Population Healthy Nuclei (%) [7]: 50%
- Population Hoechst High Intensity Objects (%) [7]: 4%
- Population Membrane Permeable-Phenotype (%) [7]: 65%
- Population Mitochondria Different-Phenotype (%) [7]: 63%
- Population Mitotic Cells (%) [7]: 40%
- Population Normal (%) [7]: 95%
- Population Pyknosed Nuclei (%) [7]: 18%
- Population Tubulin-Different-Phenotype (%) [7]: 75%
- Total Cell Count [7]: 207
- Population Apoptotic (%) [8]: 66%
- Population Fragmented Nuclei (%) [8]: 14%
- Population Healthy Nuclei (%) [8]: 67%
- Population Membrane Permeable-Phenotype (%) [8]: 54%
- Population Mitochondria Different-Phenotype (%) [8]: 67%
- Population Mitotic Cells (%) [8]: 33%
- Population Tubulin-Different-Phenotype (%) [8]: 66%
- Total Cell Count [8]: 119
- Population Apoptotic (%) [9]: 87%
- Population Fragmented Nuclei (%) [9]: 24%
- Population Healthy Nuclei (%) [9]: 64%
- Population Hoechst High Intensity Objects (%) [9]: 1%
- Population Membrane Permeable-Phenotype (%) [9]: 9%
- Population Mitochondria Different-Phenotype (%) [9]: 6%
- Population Mitotic Cells (%) [9]: 12%
- Population Normal (%) [9]: 98%
- Population Pyknosed Nuclei (%) [9]: 11%
- Population Tubulin-Different-Phenotype (%) [9]: 5%
- Total Cell Count [9]: 378
- Population Apoptotic (%) [10]: 95%
- Population Fragmented Nuclei (%) [10]: 10%
- Population Healthy Nuclei (%) [10]: 79%
- Population Hoechst High Intensity Objects (%) [10]: 3%
- Population Membrane Permeable-Phenotype (%) [10]: 13%
- Population Mitochondria Different-Phenotype (%) [10]: 11%
- Population Mitotic Cells (%) [10]: 5%
- Population Normal (%) [10]: 96%
- Population Pyknosed Nuclei (%) [10]: 10%
- Total Cell Count [10]: 206
- Population Apoptotic (%) [11]: 75%
- Population Fragmented Nuclei (%) [11]: 32%
- Population Healthy Nuclei (%) [11]: 37%
- Population Hoechst High Intensity Objects (%) [11]: 5%
- Population Membrane Permeable-Phenotype (%) [11]: 49%
- Population Mitochondria Different-Phenotype (%) [11]: 40%
- Population Mitotic Cells (%) [11]: 25%
- Population Normal (%) [11]: 94%
- Population Pyknosed Nuclei (%) [11]: 29%
- Population Tubulin-Different-Phenotype (%) [11]: 44%
- Total Cell Count [11]: 232
- Population Apoptotic (%) [12]: 92%
- Population Fragmented Nuclei (%) [12]: 18%
- Population Healthy Nuclei (%) [12]: 58%
- Population Hoechst High Intensity Objects (%) [12]: 12%
- Population Membrane Permeable-Phenotype (%) [12]: 60%
- Population Mitochondria Different-Phenotype (%) [12]: 52%
- Population Mitotic Cells (%) [12]: 7%
- Population Normal (%) [12]: 87%
- Population Pyknosed Nuclei (%) [12]: 23%
- Population Tubulin-Different-Phenotype (%) [12]: 57%
- Total Cell Count [12]: 137
